Compound activity as filed in PubChem.
Compounds with a hit are over-represented: about 6.7% of the library has one in this group of screens.
T cruzi repl = T. cruzi replication inhibition. 1.4% of 300,000 active. AID 1885. T. cruzi beta-gal in NIH3T3, luminescence, 90 h. inhibition, % (no concentration beside the values);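 active = mean inhibition across valid replicates above about 55%, limit read from the data; inconclusive = mean below that limit but half or more replicates reach it; inactive = mean below it, under half of replicates reach it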;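 also: signal also drops with host cell toxicity which is not excluded here; 0% = plate median of DMSO wells and 100% = zero luminescence signal; higher percent means less beta-gal luminescence so fewer parasites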
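compound dosing = single 50 nL compound addition per well in DMSO | material = NIH/3T3 host cells with β-galactosidase reporter T. cruzi | input = 5,000 host fibroblasts per well | timing = ≥90 h infection period, 3 h prior cell attachment | read-out basis = percent inhibition of parasite-derived β-gal signal | detection = GalScreen β-gal luminescence, detergent lysis, 60 min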
CHOP inhibitor = blocks CHOP induction under ER stress; inhibition, % at 10 µM; AID 2732; 3.8% of 220,000 active; CHO-K1 CHOP-promoter luciferase, tunicamycin-induced, 15-18 h;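 active = compounds that reduced the stress-induced luciferase reporter signal by more than about 70% of percent inhibition, limit read from the data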;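 also: 0% = tunicamycin plus vehicle and 100% = wells without tunicamycin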
GRIN3A LBD mod = modulates the human NR3A ligand-binding domain; 2.5% of 340,000 active; Tm shift relative to glycine control, % at 25 µM; NR3A LBD differential scanning fluorimetry, Tm shift; 0% = protein alone, 100% = glycine-bound protein;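 active = melting temperature shift of at least 10% of the positive control shift, at one fixed dose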
PREPL inh = inhibits the human prolyl oligopeptidase-like enzyme; recombinant PREPL, fluorescence polarization activity-based probe; 0.68% of 320,000 active; inhibition, % at 5.96 µM; Q4J6C6; in the data active = inhibition above about 43%;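 also: 0% = enzyme with DMSO and 100% = wells lacking enzyme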
Target sequence (Q4J6C6 whole entry, looked up): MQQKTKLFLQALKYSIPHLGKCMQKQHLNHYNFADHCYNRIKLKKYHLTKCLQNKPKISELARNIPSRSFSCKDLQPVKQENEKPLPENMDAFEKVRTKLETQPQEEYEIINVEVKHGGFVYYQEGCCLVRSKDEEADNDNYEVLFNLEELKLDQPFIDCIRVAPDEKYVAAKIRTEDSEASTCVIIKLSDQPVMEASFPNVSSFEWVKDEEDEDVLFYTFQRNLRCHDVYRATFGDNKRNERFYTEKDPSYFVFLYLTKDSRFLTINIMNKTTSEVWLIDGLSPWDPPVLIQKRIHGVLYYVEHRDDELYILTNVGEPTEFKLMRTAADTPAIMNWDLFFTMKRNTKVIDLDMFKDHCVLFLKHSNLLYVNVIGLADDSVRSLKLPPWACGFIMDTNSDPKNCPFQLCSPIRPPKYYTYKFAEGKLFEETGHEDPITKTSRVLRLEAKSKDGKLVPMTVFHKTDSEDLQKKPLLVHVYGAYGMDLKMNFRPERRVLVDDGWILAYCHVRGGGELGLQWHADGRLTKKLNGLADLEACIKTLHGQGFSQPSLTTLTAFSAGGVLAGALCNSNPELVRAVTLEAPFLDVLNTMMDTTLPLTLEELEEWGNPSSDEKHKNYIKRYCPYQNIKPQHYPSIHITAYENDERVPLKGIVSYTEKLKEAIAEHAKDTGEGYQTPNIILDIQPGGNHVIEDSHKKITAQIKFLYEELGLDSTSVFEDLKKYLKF
Beta cell apopt = beta cell apoptosis inhibition | AID 435005 | 0.8% of 300,000 active | INS-1E cytokine-induced death, ATP luminescence, 48 h; percent of positive-control rescue, neutral wells zero | protection from apoptosis, % (test concentration not listed);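 active = Every replicate reaches about 75%, or at least half do and their mean reaches it too, limit read from the data; inconclusive = At least half of replicates reach the limit but their mean does not; inactive = Under half of replicates reach the limit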;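 also: 0% = cytokine-treated negative control wells and 100% = positive control rescue; higher means more ATP so stronger rescue from cytokine killing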
CSC inhib = blocks cancer stem cells; AID 2717; cancer stem cell-like cells viability, luminescence; inhibition, % at 7.5 µM; 1.1% of 300,000 active; in the data active = inhibition above about 75%; inconclusive = no clear call, values can overlap the other calls; tested in HMLE shEcad cells
The depositor's hits bear a star.

COc1ccc(C(=O)CCC(=O)N2CCN(c3ccc(C)cc3)C(C)C2)cc1 (centres undefined) was read as T cruzi repl -0.9, GRIN3A LBD mod -3.6, PREPL inh 17.9, Beta cell apopt -5.0 and CSC inhib 6.2.
`OC(COCc1ccccc1)CN1CCN(c2ccccc2)CC1` (centres undefined) gave T cruzi repl 2.4, CHOP inhibitor -0.3, GRIN3A LBD mod 1.7, PREPL inh -0.9, Beta cell apopt -3.3 and CSC inhib 15.9.
For CCc1cccc(CC)c1NC(=O)COC(=O)/C(C#N)=C/c1ccc(OC)cc1 the results were T cruzi repl -10.7, CHOP inhibitor 75.0*, GRIN3A LBD mod 6.7, PREPL inh 10.2, Beta cell apopt -15.1 and CSC inhib -19.4.
Screening CC1CCN(S(=O)(=O)c2csc(C(=O)Nc3ccccc3)c2)CC1 returned T cruzi repl -18.4, CHOP inhibitor 76.6*, GRIN3A LBD mod -12.7, PREPL inh 3.6, Beta cell apopt 16.5 and CSC inhib 8.3.
Screening COc1ccc(S(=O)(=O)/N=C2\C=C(Nc3ccc(O)cc3)C(=O)c3ccccc32)cc1 returned T cruzi repl 67.1*, GRIN3A LBD mod 3.2, PREPL inh 25.2 and Beta cell apopt 111.1*.
`CC(C)c1nc(N2CCOCC2)c(C#N)c2c1CCC2` gave T cruzi repl 12.8, CHOP inhibitor 72.4*, GRIN3A LBD mod 2.1, PREPL inh 7.0 and Beta cell apopt -3.9.
For CCOC(=O)c1c(-c2ccc(-c3ccccc3)cc2)csc1NC(=O)CNCCN(C)C the results were T cruzi repl 46.8, PREPL inh 33.0, Beta cell apopt 55.2 and CSC inhib 99.0*.
Screening Fc1cccc(Cc2noc(CN3CCC(c4ccncc4)CC3)n2)c1 returned T cruzi repl 66.0*, CHOP inhibitor 0.9, GRIN3A LBD mod 0.4, PREPL inh 5.8, Beta cell apopt 13.1 and CSC inhib 49.7.
For O=C(Nc1ccc(Oc2cccnc2)cc1)C1CCCCN1Cc1ccc(CO)o1 (centres undefined) the results were T cruzi repl 1.1, GRIN3A LBD mod 10.0*, PREPL inh -0.9, Beta cell apopt 6.0 and CSC inhib -5.9.
For Cc1ncc(CO)c(/C=N/NC(=O)c2ccc(O)cc2)c1O the results were T cruzi repl -4.7, CHOP inhibitor 2.6, GRIN3A LBD mod 5.2, PREPL inh 5.4, Beta cell apopt 4.2 and CSC inhib 3.6.
`COc1ccccc1-c1cn[nH]c1-c1ccc(OCC(=O)NN)cc1O` gave T cruzi repl 0.7, GRIN3A LBD mod 6.8, PREPL inh 19.5, Beta cell apopt -0.2 and CSC inhib 11.5.
For O=S(=O)(NCc1ccco1)c1ccc(Cl)nc1 the results were T cruzi repl -1.6, CHOP inhibitor -9.6, GRIN3A LBD mod -0.8, PREPL inh 6.3, Beta cell apopt -1.9 and CSC inhib 1.3.
Screening O=[N+]([O-])c1ccc2[nH]cc(S(=O)(=O)N3CCN(c4cccc(Cl)c4)CC3)c2c1 returned T cruzi repl 24.3, GRIN3A LBD mod 27.1*, PREPL inh -10.1, Beta cell apopt -2.3 and CSC inhib 46.7.
Screening c1ccc2nc(-c3nc4ccccc4o3)ccc2c1 returned T cruzi repl -1.6, CHOP inhibitor 71.0*, GRIN3A LBD mod 0.9, PREPL inh 11.7, Beta cell apopt 28.6 and CSC inhib 30.5.
`CC(=O)Nc1cccc(-c2csc(Nc3cc(C)ccn3)n2)c1` gave T cruzi repl -0.1, CHOP inhibitor 24.7, GRIN3A LBD mod 10.0*, PREPL inh 9.8, Beta cell apopt 0.6 and CSC inhib 26.9.
For C=CCOC(=O)C1=C(C)NC(SC)=C(C#N)C1c1ccc(OCC)cc1 (centres undefined) the results were T cruzi repl 29.3, CHOP inhibitor 94.7*, GRIN3A LBD mod -3.8, PREPL inh 1.1 and CSC inhib -11.4.
`O=C(Nc1cc2c3c(c1)C1CCCC1CN3CC1CCCC21)c1ccccc1` (centres undefined) gave T cruzi repl 60.4*, CHOP inhibitor 57.3, GRIN3A LBD mod -4.3, PREPL inh 25.2, Beta cell apopt 40.0 and CSC inhib -14.3.
For OC[C@@H]1[C@@H](c2ccc(Cl)cc2)C(c2ccccc2)=NN1c1ccccc1 the results were GRIN3A LBD mod 24.1*.
COc1ccc(OCC(=O)OCC(=O)NC2CCCCC2C)cc1 (centres undefined) was read as GRIN3A LBD mod -0.2, PREPL inh 4.2 and Beta cell apopt -7.1.
O=C(Nc1ccncc1)C1CCN(S(=O)(=O)c2cccc(C(F)(F)F)c2)CC1 was read as GRIN3A LBD mod -3.6, PREPL inh 13.6 and Beta cell apopt -2.4.
Screening O=c1c(Cl)c(NCc2ccccc2)cnn1C12CC3CC(CC(C3)C1)C2 returned T cruzi repl 29.3, CHOP inhibitor 26.2, GRIN3A LBD mod -0.8, PREPL inh 12.0, Beta cell apopt 2.5 and CSC inhib 76.8*.
Screening Nc1ccc(O)c2c1C(=O)c1ccccc1C2=O returned T cruzi repl 8.2, CHOP inhibitor 7.0, GRIN3A LBD mod -24.6, PREPL inh 51.1*, Beta cell apopt 19.6 and CSC inhib -9.2.
CN1CCN(c2ccc(S(=O)(=O)N3CCOCC3)cc2)CC1 was read as T cruzi repl 11.9, GRIN3A LBD mod -0.3, PREPL inh 5.3, Beta cell apopt -7.5 and CSC inhib -9.5.
Screening O=C(Nc1cc(Sc2ccccn2)cc([N+](=O)[O-])c1)c1cccc(Cl)c1 returned T cruzi repl 58.6*, CHOP inhibitor 27.9, GRIN3A LBD mod 6.8, PREPL inh 11.2, Beta cell apopt 10.3 and CSC inhib 50.3.
`Cc1ccsc1C(=O)Nc1ccc(S(=O)(=O)N2CCOCC2)cc1` gave GRIN3A LBD mod 6.4, PREPL inh 1.8, Beta cell apopt 3.4 and CSC inhib 7.0.
For Cn1ncc2c(=O)[nH]nnc21 the results were GRIN3A LBD mod 1.3.
`Cc1cccc(N(C)S(=O)(=O)c2c[nH]c3ccc([N+](=O)[O-])cc23)c1` gave T cruzi repl 13.9, GRIN3A LBD mod 1.9 and PREPL inh 5.1.
Screening C=CCn1c(SCC(=O)c2[nH]c(C)c(C(=O)OCC)c2C)nc2scc(-c3ccccc3)c2c1=O returned T cruzi repl 25.1, CHOP inhibitor 87.9*, GRIN3A LBD mod -1.0, PREPL inh -4.0, Beta cell apopt -3.7 and CSC inhib 6.0.
Screening O=C(NCCN1CCCC1)C1CCC(=O)N(CCCN2CCOCC2)C1 (centres undefined) returned T cruzi repl -16.6, GRIN3A LBD mod 0.2, PREPL inh 6.0, Beta cell apopt -3.8 and CSC inhib 2.6.
CC1Cc2ccccc2N1C(=O)COC(=O)Cc1ccc(F)cc1 (centres undefined) was read as T cruzi repl 0.7, GRIN3A LBD mod -1.9, PREPL inh -3.5, Beta cell apopt -1.0 and CSC inhib -0.9.
